The text below walks through data of publication PMC6397674 (Clinical cancer research : an official journal of the …, 2018).

Data set [1] has as its system murine genetically engineered T-ALL and human T-ALL cell lines such as MOLT4, Jurkat, HPB-ALL and KARPAS45. The conditions noted are these: cited from earlier work.
Another data set relates to T-ALL cell lines. It counts as cell-based, human. The conditions noted are these: read-out: IC50 values, 72 hours of culture. In outline: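 Human T-ALL cell lines (CEM, Jurkat, MOLT4, Loucy, PEER) were cultured with a range of test compound concentrations for 72 hours. IC50 was calculated from the dose-response curves. Values are means ± S.D. of three independent experiments, compared by one-way ANOVA with Tukey's multiple comparison test.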

Another data set deals with Jurkat cells. Put plainly: Systemic T-ALL, tail-vein injection of luciferase-expressing Jurkat cells. It counts as in vivo, NOD/SCID mice. As to conditions: S2157 50 mg/kg, OG-L002 12.5 mg/kg (its MTD), twice a week for 3 weeks.
The conditions of data set [2]: for changes in complete blood count, liver and kidney functions, histopathological examination of some organs: NOD/SCID mice treated with up to 150 mg/kg.
In data set [3] the test system is CD34-positive normal hematopoietic progenitor cells. Put plainly: Viability of CD34-positive normal bone marrow progenitor cells. Format: cell-based. The conditions noted are these: 72 hours, with stem cell factor and thrombopoietin. In outline: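 Purchased CD34-positive normal bone marrow progenitor cells were cultured with stem cell factor and thrombopoietin, without or with various concentrations of test compound, for 72 hours. Jurkat cells were treated in parallel as a control. Viability was measured by MTT reduction as a percentage of untreated controls. Values are mean ± S.D. of three independent experiments, compared by one-way ANOVA with Bonferroni post-hoc test.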

Data set [4] has as its system mitogen-activated normal T-lymphocytes. Kind of data set: Viability of mitogen-activated normal T-lymphocytes. It counts as cell-based.
A short description of data set [5]: Pharmacokinetic study, plasma and brain concentrations by LC-MS/MS. As to conditions: for Brain/Plasma ratio / AUC / Brain concentration at 0.5 h / Plasma concentration at 0.5 h / T1/2 / nAUC (dose-normalized AUC): NOD.CB17-PrkdcSCID/J mice, single intraperitoneal injection, 50 mg/kg, n = 3; for Brain/Plasma ratio: 0.5 h. Format: in vivo, NOD/SCID mice.
In another data set the test system is T-ALL cells. Put plainly: Subcutaneous T-ALL xenograft. Format: in vivo, NOD/SCID mice. As to conditions: for side effects / size of subcutaneous tumors: intraperitoneal injection at 50 mg/kg, 3 times a week.
For data set [6], the system named is MOLT4 cells. It counts as in vivo, NOD/SCID mice. As to conditions: for effect on CNS leukemia: murine xenotransplant model, histopathological examination / imaging.
Data set [7] concerns MOLT4 cells. Kind of data set: Isobologram / combination index analysis with anti-leukemic drugs. Format: cell-based, human. The conditions noted are these: 72 hours. In outline:
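MOLT4 cells exposed to each of several anti-leukemia drugs, without or with the test compound, for 72 h to generate dose-response curves for each combination. Combination index calculated by the Chou–Talalay method; CI <1.0 taken as synergism. Mean ± S.D. from three independent experiments.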

For data set [8], the system named is ZEB2-positive ETP-ALL cell lines such as Loucy and PEER. Put plainly: Efficacy in relation to ZEB2 expression in T-ALL and ETP-ALL cell lines. It counts as cell-based, human.
In a further data set the test system is primary T-ALL cells. Kind of data set: Combination with anti-leukemic drugs in primary T-ALL cells. Format: cell-based, human.
For a further data set, the system named is T-ALL. The conditions noted are these: read-out: IC50 values; cited from earlier work.
Setting [9] is: single intraperitoneal injection at 50 mg/kg, NOD/SCID and ICR mice.

Regarding `O=C(O)c1ccc(CN2CCC(CN[C@@H]3C[C@H]3c3ccccc3)CC2)cc1` [GSK2879552], the pro-apoptotic activity result in [1] is “failed to show pro-apoptotic activity”.
Regarding `N[C@H]1C[C@@H]1c1ccc(-c2cccc(O)c2)cc1` [OG-L002, reference compound], the IC50 with T-ALL cell lines was not below 20 µM. The “anti-leukemic activity in Jurkat-transplanted mice” value with Jurkat cells is reported as “failed to show anti-leukemic activity”. Also, the “maximum tolerated dose (MTD)” value in [2] (NOD/SCID mice, intraperitoneal injection) is reported as 12.5 mg/kg. Further, the “dose after which recipients died immediately” value in data set [2] (NOD/SCID mice, intraperitoneal injection, unknown causes) was not below 25 mg/kg.
Take `N[C@@H]1C[C@H]1c1cc(F)cc(F)c1OCc1ccccc1` [S2101]: in the data set on T-ALL cell lines, the IC50 is not below 20 µM.
On to `Cl.N[C@H]1CCN(C(=O)CN[C@@H]2C[C@H]2c2cc(F)cc(F)c2OCc2ccccc2)C1` [S2116], for which, in data set [3], the “viability of CD34-positive normal hematopoietic progenitor cells” value is given as “did not affect the viability”. In addition, the “viability of mitogen-activated normal T-lymphocytes” value in [4] is reported as “modestly inhibited”. Moreover, in [5], the Brain/Plasma ratio was determined as 0.17 ± 0.03, the AUC is 41.78 ± 8.66 µM·h, the “Brain concentration at 0.5 h” value is 1.35 ± 0.39 µmol/kg and the “Plasma concentration at 0.5 h” value came to 8.17 ± 2.80 µM. Further, in data set [5], the T1/2 came to 10.88 ± 2.97 h and the “nAUC (dose-normalized AUC)” value stood at 0.84 ± 0.17 µM·h. Moreover, the “overall survival of MOLT4-inoculated mice” value with T-ALL cells (MOLT4-inoculated NOD/SCID mice) is reported as “significantly prolonged”. In the data set with T-ALL cells, the side effects entry is “negligible side effects, such as moderate leukocytosis and thrombocytopenia without bleeding tendency”; the “size of subcutaneous tumors” value is reported as “less than 20 % of that in the untreated control”. The “effect on CNS leukemia” value in the data set with MOLT4 cells [6] is “failed to eradicate CNS disease”. Besides, in the data set with MOLT4 cells [7], the “combined effect with L-asparaginase” value was “synergistic”, the “combined effect with cytosine arabinoside” value is “additive” and the “combined effect with dexamethasone” value is listed as “additive”. Moreover, the “efficacy in ZEB2-positive ETP-ALL cell lines” value in data set [8] is recorded as “relatively ineffective”. Besides, the “changes in complete blood count, liver and kidney functions, histopathological examination of some organs” value in data set [2] is “no obvious changes were observed”.
`CN1CCN(C(=O)CN[C@@H]2C[C@H]2c2cc(F)cc(F)c2OCc2ccccc2)CC1.Cl` [S2157]: in data set [3], the “viability of CD34-positive normal hematopoietic progenitor cells” value is given as “did not affect the viability”. In addition, the “viability of mitogen-activated normal T-lymphocytes” value in [4] is on record as “modestly inhibited”. Also, in data set [5], the Brain/Plasma ratio came to 13.0 ± 6.26, the AUC was determined as 5.75 ± 3.67 µM·h, the “Brain concentration at 0.5 h” value is 64.0 ± 3.46 µmol/kg and the “Plasma concentration at 0.5 h” value was found to be 5.71 ± 2.47 µM. In addition, in [5], the T1/2 was found to be 0.88 ± 0.04 h and the “nAUC (dose-normalized AUC)” value amounted to 0.11 ± 0.07 µM·h. Further, in data set [5] (setting [9]), the “brain/plasma concentration ratio relative to S2116” value was more than 75 fold and the “maximal brain concentration relative to S2116” value is given as “approximately 50 fold”. Besides, in the data set on T-ALL cells, the side effects result was “negligible side effects, such as moderate leukocytosis and thrombocytopenia without bleeding tendency”; the “size of subcutaneous tumors” value is recorded as “less than 20 % of that in the untreated control”. In addition, in the data set with MOLT4 cells [6] (50 mg/kg ip twice a week, log-rank test, P = 0.0246), the “hazard ratio against untreated mice, single agent” value amounted to 0.2371. Also, the “hazard ratio against untreated control, combination with dexamethasone” value in the data set on MOLT4 cells [6] (S2157 50 mg/kg ip twice a week plus dexamethasone 10 mg/kg ip 5 times a week) turned out to be 0.1787. For the same compound, the neurotoxicity result in the data set with MOLT4 cells [6] (murine xenografts) is given as “without detectable neurotoxicity”. Further, the “effect on CNS leukemia” value in the data set with MOLT4 cells [6] is “CNS leukemia nearly disappeared”. Moreover, the “growth of MOLT4 cells (bioluminescence)” value in the data set with MOLT4 cells [6] (twice-per-week injection at either 30 mg/kg or 50 mg/kg) was “almost completely suppressed the growth of MOLT4 cells in most but not all mice”. The “anti-leukemic activity in Jurkat-transplanted mice” value in the data set with Jurkat cells is “therapeutic benefit of S2157 including the eradication of CNS disease”. In the data set on MOLT4 cells [7], the “combined effect with 4-hydroxycyclophosphamide (4-OHCY)” value was “additive”, the “combined effect with L-asparaginase” value is recorded as “synergistic”, the “combined effect with bortezomib” value is “additive” and the “combined effect with dexamethasone” value is recorded as “synergistic”. In the data set on primary T-ALL cells, the “combined effect with L-asparaginase” value is “synergy” and the “combined effect with dexamethasone” value was “synergy”. Also, the “efficacy in ZEB2-positive ETP-ALL cell lines” value in data set [8] is “relatively ineffective”. Besides, in [2], the “changes in complete blood count, liver and kidney functions, histopathological examination of some organs” value is on record as “no obvious changes were observed”.
As for `Cn1cc(C(=O)Nc2ccc([C@@H]3C[C@H]3NCC3CC3)cc2)cn1` [T-3775440], in the data set with T-ALL, the IC50 was more than 10 µM.
